From ChEMBL document CHEMBL4049456, “Identification of 4-(Aminomethyl)-6-(trifluoromethyl)-2-(phenoxy)pyridine Derivatives as Potent, Selective, and Orally Efficacious Inhibitors of the Copper-Dependent Amine Oxidase, Lysyl Oxidase-Like 2 (LOXL2)” (J Med Chem, 2017) come the findings set out here.

The target in data set [1] is T1, Lysyl oxidase homolog 2 (Homo sapiens) (UniProt Q9Y4K0).
T1 sequence (whole entry): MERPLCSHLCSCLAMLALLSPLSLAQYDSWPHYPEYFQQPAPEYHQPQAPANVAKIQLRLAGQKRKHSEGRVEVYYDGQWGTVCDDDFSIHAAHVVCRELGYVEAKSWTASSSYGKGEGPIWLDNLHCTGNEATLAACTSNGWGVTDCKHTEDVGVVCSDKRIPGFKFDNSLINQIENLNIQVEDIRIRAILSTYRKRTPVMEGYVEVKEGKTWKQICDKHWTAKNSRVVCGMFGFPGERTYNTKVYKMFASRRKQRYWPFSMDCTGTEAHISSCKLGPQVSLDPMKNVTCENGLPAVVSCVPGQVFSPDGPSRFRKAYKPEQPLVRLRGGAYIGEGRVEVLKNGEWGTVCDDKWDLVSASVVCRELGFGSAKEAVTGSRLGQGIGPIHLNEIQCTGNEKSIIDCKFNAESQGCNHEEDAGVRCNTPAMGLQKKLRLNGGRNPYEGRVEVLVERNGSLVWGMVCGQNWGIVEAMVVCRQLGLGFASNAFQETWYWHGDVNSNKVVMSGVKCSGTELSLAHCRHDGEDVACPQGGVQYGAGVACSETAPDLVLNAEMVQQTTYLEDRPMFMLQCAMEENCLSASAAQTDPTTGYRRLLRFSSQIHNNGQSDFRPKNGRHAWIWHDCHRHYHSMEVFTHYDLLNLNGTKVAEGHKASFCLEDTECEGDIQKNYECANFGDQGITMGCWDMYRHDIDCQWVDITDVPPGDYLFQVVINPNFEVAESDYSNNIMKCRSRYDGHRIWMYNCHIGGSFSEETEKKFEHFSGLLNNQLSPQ
The experiment in a line: Irreversible inhibition of human LOXL2 assessed as reduction of H2O2 production from oxidative deamination of DAP at 1000 times IC50 preincubated for 2 hrs followed by compound washout and subsequent incubation for 2 hrs prior to substrate addition measured every 2 mins for 40 mins by amplex red reagent-based fluorescence assay relative to control. In short, it runs like this:
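Wells were washed repeatedly with PBS and equilibrated for 2 h. Recovered activity was then compared with nonwashed controls.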

The next data set addresses T2, Lysyl oxidase homolog 2 (Homo sapiens, UniProt Q9Y4K0).
T2 sequence (Q9Y4K0 whole entry): T1 sequence (whole entry)
The experiment in a line: Inhibition of human LOXL2 expressed in CHO cells assessed as reduction of H2O2 production from oxidative deamination of DAP preincubated for 2 hrs followed by substrate addition in presence of 0.1% BSA measured every 2 mins for 1 hr by amplex red reagent-based fluorescence assay. The format is cell-based.

Data set [2] in a line: Cmax in C57BL/6 mouse lung at 30 mg/kg, po by LC-MS/MS analysis. The format is ADME, organism-based. Also on record: dose 30 mg/kg, route oral. In short, it runs like this: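 Normal C57BL/6 mice, n = 3 per time point, received a single oral 30 mg/kg dose formulated in 0.5% methylcellulose.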
The nature of data set [3]: Protein binding in human plasma. It counts as ADME, cell-free. Particulars: read-out: PPB (converted).

Structures are written as SMILES.

Broadly, the inhibition is the drop in the measured response relative to a control, in per cent. As a reminder, the IC50 is the concentration at which inhibition is half-maximal. In general, Cmax refers to the peak of the concentration-time curve. As to `Cl.NCc1cc(Oc2cccc(C(=O)N3C[C@@H](O)[C@H](F)C3)c2)nc(C(F)(F)F)c1` (racemic), in data set [1], the inhibition turned out to be 77%. Further, the IC50 at Lysyl oxidase homolog 2 was 0.1 µM. The same compound gave a Cmax in data set [2] of 21 µM. Besides, in data set [3], the fraction unbound was 0.32.
